The values below come from ChEMBL document CHEMBL1143390 (Bioorg Med Chem, 2009).

One may read the IC50 as the concentration needed to halve the response being measured. What is called EC50 is the concentration needed to bring the measured effect to its halfway point. The term EC90 denotes the concentration at which the effect reaches the 90% level.

A short description of series [1]: Chemical stability in Tris-HCl buffer assessed as hydrolysis half life at pH 8 in presence of porcine esterase. In kind it is physicochemical. Particulars: pig, isolated protein. An outline of the steps:
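Prodrug at 1.4 mM final in pH 8.0 Tris-HCl with 5% DMSO and 20 μg/mL porcine esterase, incubated at 37 ± 0.5 °C. Aliquots quenched in ice-cold methanol/acetonitrile 1/1, filtered and analysed by HPLC. Enzyme activity checked with ethyl butyrate substrate.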

The test system of the next series is CCRF-CEM. Briefly: Cytotoxicity against human CEM cells after 3 days by MTT assay. In kind it is cell-based. Conditions: 72 h. An outline of the steps: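 CEM T-lymphoblastoid cells in log phase, seeded at 2.5×10^3 cells/well with 10-fold serial dilutions of drug. Incubated 3 days at 37 °C in humidified 5% CO2-air. MTT dye added overnight, then solubilization for 5 h and read at 570 nm. IC50 from the concentration-response curve by the median effect method.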
(In general: Formazan colour is commonly taken as a measure of viable cells.)

In series [2] the test system is Human immunodeficiency virus 1. Briefly: Antiviral activity against HIV1 LAI infected in PBM cells. Conditions: Human immunodeficiency virus 1, LAI, PBMC.
A further series has as its system Vero. Briefly: Cytotoxicity against african green monkey Vero cells after 2 days by MTT assay. Particulars: Chlorocebus sabaeus, 48 h.
Series [3] can be described thus: Chemical stability in phosphate buffer assessed as hydrolysis half life at pH 7.4. In kind it is physicochemical. An outline of the steps: (§1)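 Prodrug, 1 mM in DMSO, diluted into 10 mM phosphate buffer at pH 2.0 or 7.4, ionic strength 0.1 set with NaCl, final 5% DMSO. Held at 37 ± 0.5 °C in screw-capped vials. Samples drawn over time, filtered and analysed by HPLC. Half-life from linear regression of a pseudo-first-order plot.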

Series [4] in a line: Chemical stability in phosphate buffer assessed as hydrolysis half life at pH 2.0. In kind it is physicochemical. An outline of the steps:
as §1

The test system of another series is PBMC. Briefly: Cytotoxicity against human PBM cells after 4 days by MTT assay. Conditions: 96 h.

Bounds are passed on as bounds.

For the molecule `Cc1cn([C@H]2CO[C@@H](COC(=O)C3CCCCC3)O2)c(=O)[nH]c1=O`, the t1/2 worked out at 0.322 h in series [1], 53.33 h in series [3] and 30.83 h in series [4]. In addition, the IC50 with CCRF-CEM, with Vero and in the series on PBMC was greater than 100 µM each time. In series [2], this molecule yielded an EC50 of 1.3 µM. This molecule registered an EC90 in series [2] of 3.9 µM.

In turn, `Cc1cn([C@H]2C[C@H](N=[N+]=[N-])[C@@H](CO)O2)c(=O)[nH]c1=O` [ZIDOVUDINE] came in with a concentration for an effect of 90% (EC90) in series [2] of 0.04 µM. The molecule further displayed an IC50 with PBMC greater than 100 µM.

For the molecule `Cc1cn([C@H]2CO[C@@H](COC(=O)C3CC3)O2)c(=O)[nH]c1=O`, the t1/2 in series [1] was 0.288 h; in series [3], 46.67 h; in series [4], 20 h. Further, the IC50 with CCRF-CEM, in the series with Vero and in the series with PBMC was greater than 100 µM throughout. The molecule further came in with an EC50 in series [2] of 4.7 µM. Moreover, in series [2], it took 15.1 µM to reach the 90% level (EC90).

In the case of `CC(=O)OC[C@@H]1OC[C@H](n2cc(C)c(=O)[nH]c2=O)O1`, the t1/2 came out at 0.272 h in series [1], 44.17 h in series [3] and 26.33 h in series [4]. Besides, the IC50 with CCRF-CEM was 99.4 µM; with Vero it was greater than 100 µM; in the series on PBMC, greater than 100 µM. In series [2], this molecule had an EC50 of 2.9 µM. In series [2], this molecule gave an EC90 of 12.3 µM.

As for `CCCCC(=O)OC[C@@H]1OC[C@H](n2cc(C)c(=O)[nH]c2=O)O1`, the t1/2 in series [1] was 0.308 h; in series [3], 53 h; in series [4] it was 26.67 h. Also, the IC50 in the series on CCRF-CEM was greater than 100 µM; with Vero it was 49 µM; in the series with PBMC it was greater than 100 µM. Besides, the EC50 in series [2] amounted to 0.4 µM. The molecule further gave an EC90 in series [2] of 2.5 µM.

As to `Cc1cn([C@H]2CO[C@@H](COC(=O)[C@H](N)C(C)C)O2)c(=O)[nH]c1=O.Cl`, the t1/2 in series [1] amounted to 0.323 h; in series [3] it was 30 h; in series [4], 12.2 h. For the same molecule, the IC50 with CCRF-CEM, in the series on Vero and with PBMC was greater than 100 µM in each case. Also, in series [2], the EC50 was 0.98 µM. In addition, it took 6.5 µM to reach the 90% level in series [2] (EC90).

On to `Cc1cn([C@H]2CO[C@@H](COCOC(=O)C(C)(C)C)O2)c(=O)[nH]c1=O`, for which, in series [1], the t1/2 amounted to 0.293 h. For the same molecule, the IC50 with CCRF-CEM, with Vero and in the series with PBMC was greater than 100 µM each time. This molecule also returned an EC50 in series [2] of 1.4 µM. Besides, the EC90 in series [2] turned out to be 9.7 µM.

For `Cc1cn([C@H]2CO[C@@H](COC(=O)[C@@H](N)CC(C)C)O2)c(=O)[nH]c1=O.Cl`, the t1/2 turned out to be 0.298 h in series [1], 35.83 h in series [3] and 14.5 h in series [4]. Besides, the IC50 in the series on CCRF-CEM, in the series with Vero and with PBMC was greater than 100 µM throughout. Moreover, in series [2], a half-maximal response (EC50) required 3.3 µM. The molecule further displayed an EC90 in series [2] of 12.4 µM.

Regarding `CCCCCCCCCCCCCCCC(=O)OC[C@@H]1OC[C@H](n2cc(C)c(=O)[nH]c2=O)O1`, the t1/2 in series [1] came out at 0.8 h. For the same molecule, the IC50 in the series with CCRF-CEM is greater than 100 µM; in the series on Vero, 92.2 µM; in the series with PBMC, greater than 100 µM. Further, the 50% effective concentration (EC50) in series [2] came to 23.5 µM. The molecule further showed an EC90 in series [2] greater than 100 µM.

As for `Cc1cn([C@H]2CO[C@@H](COC(=O)[C@@H](N)Cc3c[nH]c4ccccc34)O2)c(=O)[nH]c1=O.Cl`, the t1/2 in series [1] was 0.297 h; in series [3], 7 h; in series [4], 5.33 h. Further, the IC50 in the series on CCRF-CEM, in the series on Vero and with PBMC was greater than 100 µM each time. In addition, the EC50 in series [2] is 1.7 µM. The molecule further yielded an EC90 in series [2] of 8 µM.

Regarding `Cc1cn([C@H]2CO[C@@H](COC(=O)[C@H](N)Cc3ccccc3)O2)c(=O)[nH]c1=O.Cl`, the results for the t1/2 in series [1], in series [3] and in series [4] were 0.26 h, 15.7 h and 7.17 h, respectively. Also, the half-inhibitory concentration (IC50) in the series with CCRF-CEM, in the series on Vero and with PBMC was greater than 100 µM each time. In series [2], this molecule had an EC50 of 1 µM. This molecule also displayed a concentration for an effect of 90% (EC90) in series [2] of 5.2 µM.

Consider `Cc1cn([C@H]2CO[C@@H](COC(=O)CN)O2)c(=O)[nH]c1=O.Cl`, for which the t1/2 in series [1] is 0.207 h; in series [3], 22 h; in series [4], 8.67 h. In addition, the IC50 in the series on CCRF-CEM, with Vero and with PBMC was greater than 100 µM each time. In series [2], this molecule registered an EC50 of 2.5 µM. Besides, in series [2], the EC90 was 8.4 µM.

Take `CC[C@H](C)[C@H](N)C(=O)OC[C@@H]1OC[C@H](n2cc(C)c(=O)[nH]c2=O)O1.Cl`: the t1/2 in series [1] worked out at 0.292 h; in series [3], 34 h; in series [4], 13.3 h. The IC50 in the series on CCRF-CEM, with Vero and with PBMC was greater than 100 µM each time. The same molecule gave an EC50 in series [2] of 3 µM. Also, the EC90 in series [2] amounted to 9.9 µM.

Regarding `CCCCCCCC(=O)OC[C@@H]1OC[C@H](n2cc(C)c(=O)[nH]c2=O)O1`, the t1/2 worked out at 0.483 h in series [1], 54.17 h in series [3] and 30 h in series [4]. Further, the IC50 with CCRF-CEM, in the series on Vero and in the series on PBMC was greater than 100 µM each time. In series [2], this molecule yielded an EC50 of 0.6 µM. Besides, the EC90 in series [2] came to 4.3 µM.

As for `Cc1cn([C@H]2CO[C@@H](COC(=O)[C@@H](N)CCC(=O)O)O2)c(=O)[nH]c1=O.Cl`, the results for the t1/2 in series [1], in series [3] and in series [4] were 0.223 h, 4 h and 3.17 h, respectively. In addition, the IC50 in the series on CCRF-CEM, in the series on Vero and with PBMC was greater than 100 µM each time. The same molecule had an EC50 in series [2] of 0.89 µM. This molecule also gave an EC90 in series [2] of 6.3 µM.

`Cc1cn([C@H]2CO[C@@H](COC(=O)[C@H](C)N)O2)c(=O)[nH]c1=O.Cl`: the results for the t1/2 in series [1], in series [3] and in series [4] were 0.232 h, 26.67 h and 14.5 h, respectively. Moreover, the IC50 with CCRF-CEM, in the series on Vero and in the series on PBMC was greater than 100 µM each time. Besides, the EC50 in series [2] amounted to 0.98 µM. Also, the 90% effect level in series [2] (EC90) was put at 8.3 µM.

With `Cc1cn([C@H]2CO[C@@H](COC(=O)[C@@H](N)Cc3ccccc3)O2)c(=O)[nH]c1=O.Cl`, the values for the t1/2 in series [1], in series [3] and in series [4] were 0.243 h, 17.83 h and 9.17 h, respectively. The IC50 in the series on CCRF-CEM, in the series on Vero and with PBMC was greater than 100 µM throughout. Besides, the EC50 in series [2] amounted to 0.88 µM. Besides, in series [2], the EC90 is 4.4 µM.

Take `Cc1cn([C@H]2CO[C@@H](COC(=O)C(C)(C)N)O2)c(=O)[nH]c1=O.Cl`: the t1/2 in series [1] is 0.223 h; in series [3] it was 31.17 h; in series [4], 15.3 h. In addition, the half-maximal inhibitory concentration (IC50) in the series on CCRF-CEM, with Vero and in the series on PBMC was greater than 100 µM in each case. Further, in series [2], the EC50 was 2.2 µM. The 90% effect level in series [2] (EC90) was put at 7.6 µM.

For `Cc1cn([C@H]2CO[C@@H](COC(=O)[C@@H]3CCCN3)O2)c(=O)[nH]c1=O.Cl`, the results for the t1/2 in series [1], in series [3] and in series [4] were 0.227 h, 6.33 h and 3.83 h, respectively. In addition, the IC50 with CCRF-CEM, with Vero and with PBMC was greater than 100 µM throughout. This molecule came in with an EC50 in series [2] of 1.4 µM. In series [2], this molecule displayed an EC90 of 7.3 µM.

Consider `Cc1cn([C@H]2CO[C@@H](COC(=O)[C@@H](N)C(C)C)O2)c(=O)[nH]c1=O.Cl`, for which the t1/2 came to 0.315 h in series [1], 36.67 h in series [3] and 16 h in series [4]. In addition, the IC50 in the series on CCRF-CEM, in the series with Vero and with PBMC was greater than 100 µM throughout. For the same molecule, the EC50 in series [2] was 0.56 µM. In series [2], it took 4.9 µM to reach the 90% level (EC90).

`CCCCCCCCCCCC(=O)OC[C@@H]1OC[C@H](n2cc(C)c(=O)[nH]c2=O)O1`: in series [1], the t1/2 was 0.683 h. For the same molecule, the IC50 in the series with CCRF-CEM, with Vero and in the series on PBMC was greater than 100 µM throughout. This molecule gave an EC50 in series [2] of 0.4 µM. Also, the EC90 in series [2] amounted to 3.2 µM.

`Cc1cn([C@H]2CO[C@@H](COC(=O)C(C)(C)C)O2)c(=O)[nH]c1=O`: the t1/2 in series [1] worked out at 0.283 h; in series [3], 46.33 h; in series [4] it was 21.67 h. In addition, the IC50 with CCRF-CEM is greater than 100 µM; in the series on Vero, 18.1 µM; in the series with PBMC, greater than 100 µM. In series [2], a half-maximal response (EC50) required 1.3 µM. In series [2], this molecule came in with a concentration for an effect of 90% (EC90) of 14.5 µM.
